This is an account of results in ChEMBL document CHEMBL1148991, “Antifungal flavonoids from Hildegardia barteri” (J Nat Prod, 2005).

Values after ≈ are worked out from the molar mass of the structure shown. Some results are limits rather than exact numbers.

Common to all, as to assay type: functional, organism-based
Assay [1] deals with Candida albicans. As to the kind of experiment: Antifungal activity against azole-sensitive Candida albicans by broth microdilution assay. The method in brief:
(§1)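 Follow-up panel of recent drug-resistant and drug-sensitive clinical Candida isolates, tested alongside quality control strains C. krusei ATCC 6258 and C. parapsilopsis ATCC 22019.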

For assay [2], the system named is Candida albicans. In words: Antifungal activity against polyene-resistant Candida albicans by broth microdilution assay. The method in brief: as §1
For assay [3], the system named is Nakaseomyces glabratus. In words: Antifungal activity against polyene-resistant Candida glabrata by broth microdilution assay. A digest of the protocol:
as §1

For assay [4], the system named is Candida albicans. In words: Antifungal activity against azole-resistant Candida albicans by broth microdilution assay. The method in brief:
as §1

For assay [5], the system named is Nakaseomyces glabratus. As to the kind of experiment: Antifungal activity against azole-resistant Candida glabrata by broth microdilution assay. A digest of the protocol: as §1
For another assay, the system named is Pichia kudriavzevii. In words: Antifungal activity against azole-resistant Candida krusei by broth microdilution assay. A digest of the protocol:
as §1

On to `COc1cc2c(cc1O)C[C@H](c1cc3c(cc1O)OCO3)CO2` [HILDEGARDIOL], for which the concentration for half-maximal inhibition (IC50) is over 128 µg/mL in the assay with Candida albicans [1]; over 128 µg/mL in the assay with Candida albicans [2]; over 128 µg/mL in the assay on Nakaseomyces glabratus [3]; at least 64 µg/mL with Candida albicans [4]; at least 64 µg/mL in the assay with Nakaseomyces glabratus [5]; over 128 µg/mL with Pichia kudriavzevii.
With `Oc1cc2c(cc1O)[C@@H]1Oc3cc4c(cc3[C@@H]1CO2)OCO4`, the IC50 in the assay on Candida albicans [1] turned out to be 128 µg/mL (≈ 426 µM); in the assay on Candida albicans [2] it was 128 µg/mL (≈ 426 µM); in the assay on Nakaseomyces glabratus [3], 32 µg/mL (≈ 107 µM); with Candida albicans [4], 32 µg/mL (≈ 107 µM); with Nakaseomyces glabratus [5], 32 µg/mL (≈ 107 µM); in the assay on Pichia kudriavzevii, 128 µg/mL (≈ 426 µM).
For the molecule `C[C@@H](c1ncncc1F)[C@](O)(Cn1cncn1)c1ccc(F)cc1F` [VORICONAZOLE], the IC50 in the assay with Candida albicans [1] was 0.007 µg/mL (≈ 0.02 µM); with Candida albicans [4] it was 4 µg/mL (≈ 11.5 µM); in the assay on Nakaseomyces glabratus [5], 8 µg/mL (≈ 22.9 µM); in the assay on Pichia kudriavzevii it was 1 µg/mL (≈ 2.86 µM).
For the molecule `OC(Cn1cncn1)(Cn1cncn1)c1ccc(F)cc1F` [FLUCONAZOLE], the IC50 came to 0.12 µg/mL (≈ 0.392 µM) with Candida albicans [1], 256 µg/mL (≈ 836 µM) in the assay with Candida albicans [4], 256 µg/mL (≈ 836 µM) in the assay on Nakaseomyces glabratus [5] and 128 µg/mL (≈ 418 µM) with Pichia kudriavzevii.
`Cc1c(O)c(C)c2c(c1O)C(=O)C[C@@H](c1ccc(O)cc1)O2` [FARREROL]: the IC50 with Candida albicans [1], in the assay with Candida albicans [2], in the assay on Nakaseomyces glabratus [3], in the assay with Candida albicans [4], with Nakaseomyces glabratus [5] and in the assay on Pichia kudriavzevii was over 32 µg/mL in each case.
Turning to `C[C@@H]1[C@H](O)[C@@H](C)/C=C/C=C/C=C/C=C/C=C/C=C/C=C/[C@H](O[C@@H]2O[C@H](C)[C@@H](O)[C@H](N)[C@@H]2O)C[C@@H]2O[C@](O)(C[C@@H](O)C[C@@H](O)[C@H](O)CC[C@@H](O)C[C@@H](O)CC(=O)O[C@H]1C)C[C@H](O)[C@H]2C(=O)O` [AMPHOTERICIN B], the IC50 in the assay on Candida albicans [2] is 3 µg/mL (≈ 3.25 µM); with Nakaseomyces glabratus [3], 4 µg/mL (≈ 4.33 µM).
